HTR5A ag = HTR5A agonism, opioid heterodimer counter-screen | P47898 | activation, % at 9.3 µM | hit rate 0.61% among 340,000 | HTR5A agonist assay, luminescence, cell-based; in the data active = activation mostly above about 9.5%, no sharp cut-off; inactive = mostly below about 7.6%;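 also: 0% = cells with vehicle only and 100% = reference agonist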
Hep lipid drop = hepatic lipid droplet formation modulation. inhibition, % at 6.5 µM. hit rate 0.4% among 240,000. AID 1656. AML12 mouse hepatocytes, oleate lipid droplets, BODIPY imaging;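 active = lipid droplet intensity inhibited by at least 50%, with more than 500 cells counted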
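Assay system: AML12 hepatocytes (mouse); Probe or stimulus: oleic acid at 100 µM to induce lipid droplet formation; Dosing: compound at 6.5 µM only; Schedule: compound with oleate, overnight; Detection: fluorescence imaging, 20x objective, two fields per well; Measure: % inhibition of lipid droplet signal.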
MOR-DOR ag = OPRM1-OPRD1 heterodimerization agonism; P35372+P41143; cells, luminescence; activation, % at 9.3 µM; hit rate 0.3% among 340,000; in the data active = activation above about 18%;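 also: 0% = vehicle-treated cells and 100% = reference agonist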
Target sequence (P35372 whole entry, looked up): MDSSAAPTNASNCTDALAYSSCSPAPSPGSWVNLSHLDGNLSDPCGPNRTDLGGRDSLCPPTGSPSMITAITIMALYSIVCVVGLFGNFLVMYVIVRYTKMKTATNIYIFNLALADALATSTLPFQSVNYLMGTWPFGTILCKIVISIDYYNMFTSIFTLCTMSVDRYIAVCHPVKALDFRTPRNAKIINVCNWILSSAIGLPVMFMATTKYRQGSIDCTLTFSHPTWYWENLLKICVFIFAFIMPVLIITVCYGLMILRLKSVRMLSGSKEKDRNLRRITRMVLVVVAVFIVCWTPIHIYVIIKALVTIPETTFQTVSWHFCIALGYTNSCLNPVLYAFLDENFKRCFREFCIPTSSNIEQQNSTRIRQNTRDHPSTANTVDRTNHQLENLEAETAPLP
Target sequence (P41143 whole entry, looked up): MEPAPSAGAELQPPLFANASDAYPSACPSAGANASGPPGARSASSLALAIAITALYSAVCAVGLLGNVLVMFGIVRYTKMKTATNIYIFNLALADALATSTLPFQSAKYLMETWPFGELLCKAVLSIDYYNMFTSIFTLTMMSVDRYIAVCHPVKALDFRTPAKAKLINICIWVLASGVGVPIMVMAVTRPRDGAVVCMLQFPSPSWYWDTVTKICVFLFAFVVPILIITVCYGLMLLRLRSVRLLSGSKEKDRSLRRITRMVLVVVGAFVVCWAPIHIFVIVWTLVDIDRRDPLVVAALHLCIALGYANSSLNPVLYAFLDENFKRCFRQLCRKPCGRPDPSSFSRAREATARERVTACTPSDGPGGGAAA
MOR-DOR inv ag = mu-delta opioid heterodimer inverse agonism | P35372+P41143 | cell-based MOR-DOR heterodimer luminescence | inhibition, % at 9.3 µM | hit rate 0.21% among 340,000 | AID 504357; in the data active = inhibition above about 22%, passing the limit was not always enough;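 also: 0% = cells with DMSO and 100% = wells without cells with DMSO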
HTR5A inv ag = counter-screen for OPRM1-OPRD1 inverse agonists: human HTR5A inverse agonism; P47898; HTR5A cell line, luminescence; inhibition, % at 9.3 µM; hit rate 0.083% among 340,000; AID 504634; in the data active = inhibition mostly above about 23%, no sharp cut-off; inactive = mostly below about 18%;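 also: 0% = cells with DMSO and 100% = no-cell wells with DMSO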
Hep lipid conf = confirmation of inhibitors of hepatic lipid droplet formation; inhibition, % at 5.2 µM; AML12 mouse hepatocytes, BODIPY lipid droplet imaging; droplets induced with 100 µM oleic acid; shares compounds with Hep lipid drop; hit rate 65% among 870;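 active = inhibition of lipid droplet metric at least 50%, with more than 300 cells in each of four replicates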;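 also: plate controls were DMSO with oleic acid for no effect and 5 µM Triacsin-C for full effect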
AML12 tox img = toxic to AML12 mouse hepatocytes in counter-screen; shares compounds with Hep lipid drop; DAPI nuclear morphology cytotoxicity imaging; hits give high values; cells fed 100 µM oleate overnight; z-score at 5 µM; hit rate 3% among 870; AID 463200; in the data active = z-score above about 6.3;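 also: compound exposure lasted overnight at 37 °C before fixation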
AML12 tox conf = confirmation of cytotoxicity in AML12 mouse hepatocytes; shares compounds with Hep lipid drop; AML12 mouse hepatocyte viability, ATP luminescence; cells loaded with 100 µM oleic acid; 530 tested, under 10 active; cytotoxicity, % at 50 µM;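 active = cytotoxicity above 50% in each of four replicates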;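 also: compound exposure lasted overnight at 37 °C before the ATP read; 0% = DMSO-treated cells and 100% = wells with no cells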
* hit, by the source's call; nt = no result given. Shown are actives, neighbours in structure and some others; about 1.4% of the full set was active somewhere.

SMILES	HTR5A ag	Hep lipid drop	MOR-DOR ag	MOR-DOR inv ag	HTR5A inv ag	Hep lipid conf	AML12 tox img	AML12 tox conf
Cc1ccc(OCC(=O)Nc2ccc3oc(=O)ccc3c2)c(C)c1	4	2	2	-15	-11	nt	nt	nt
CC(C)C(=O)N(Nc1nc2ccccc2s1)C(=O)C(C)C	3	72*	-1	8	-19	70*	0.056	8
COc1ccc(/C=C(/NC(=O)c2cccs2)C(=O)Nc2ccc(C)cc2)cc1OC	2	61*	-2	11	-3	100*	0.21	9
CCOC(=O)C1CCN(C(=O)C2CCN(C(=O)c3ccc([N+](=O)[O-])cc3)CC2)CC1	6	8	-5	26	-13	nt	nt	nt
COc1ccc(C(C(=O)NC(C)(C)C)N(Cc2ccccc2)C(=O)CCC(=O)Nc2cc(C)on2)cc1 (stereo not given)	-1	66*	-1	9	-5	70*	-0.48	7
CCn1c(C)nc2cc(C(=O)n3cc(C(=O)c4cc(F)ccc4O)cn3)ccc21	nt	0	nt	nt	nt	nt	nt	nt
Nc1[nH]n(-c2ccccc2)c(=O)c1N=Nc1ccccc1	-5	11	1	-6	18	nt	nt	nt
O=C(Nc1ccc(NC(=O)c2cc3ccccc3o2)cc1)c1ccco1	7	70*	7	-41	-18	65*	-0.081	11
Cc1nc(NC(=O)C2CC2)sc1C(=O)N(C)C	1	70*	-5	24	-2	-17	-0.32	nt
COCCCn1c(SCC(=O)Nc2ccc(NC(=O)c3ccco3)c(OC)c2)nc2ccccc2c1=O	-2	104*	0	-2	-25	104*	-0.47	7
CCCCCC(O)(c1ccc(OCC)cc1)C(CN1CCOCC1)c1ccccc1 (stereo not given)	-2	54*	4	-20	9	73*	0.22	-8
CCOC(=O)N1CCN(c2c(NCCCN(C)c3ccccc3)c(=O)c2=O)CC1	-8	nt	0	-1	24	nt	nt	nt
COc1cc(NC(=O)c2cc(C)on2)cc(OC)c1OC	-1	5	0	-3	12	nt	nt	nt
CCn1cc(C(=O)N(C)c2ccc(OC)cc2)c2cc(OC)c(OC)cc2c1=O	2	68*	-1	6	-9	25	-0.89	nt
CCOc1ccc(CN(C)C(=O)NNC(=O)c2ccc(C)cc2)cc1OC	7	88*	0	1	-19	80*	-1.5	8
CCc1ccc(N2CC(C(=O)Nc3ccc(S(=O)(=O)N4CCOCC4)cc3)CC2=O)cc1 (stereo not given)	-3	nt	-1	3	-9	nt	nt	nt
CCOCCCN(C)C1CCN(C(=O)c2oc3ccccc3c2NC(=O)COc2ccc(F)cc2)CC1	-4	-4	0	-2	5	nt	nt	nt
Cc1ccc(C(=O)NC(=S)NCc2ccco2)cc1	1	4	1	-3	3	nt	nt	nt
CC(C)(C)C(=O)Nc1nc2c(s1)COc1ccccc1-2	0	55*	3	-20	10	106*	-0.72	0
CN(Cc1ccccc1)c1ncc(C=O)s1	2	-11	-2	8	-4	nt	nt	nt
Cc1cc(CN(C)C(=O)c2ccc3nc(Cc4ccccc4F)oc3c2)on1	5	nt	-2	9	11	nt	nt	nt
N=c1scc(-c2ccccc2)n1/N=C/c1ccco1	8	54*	2	-7	1	26	-0.56	nt
CCC(C(=O)NCc1cccc(C)c1)n1nc(C)c2c(C)n(-c3ccccc3)nc2c1=O (stereo not given)	0	64*	-2	13	-1	78*	-0.53	22
CCC(C)C(NC(=O)c1ccccc1NC(=O)c1ccc(OC)cc1)C(=O)NCc1ccco1 (stereo not given)	-2	70*	0	2	-12	100*	-0.82	12
CCCN1C(=O)C2(C(C(=O)c3ccc(C)o3)=C(O)C(=O)N2CCCOC)c2ccccc21 (stereo not given)	3	0	-2	9	-14	nt	nt	nt
SMILES	HTR5A ag	Hep lipid drop	MOR-DOR ag	MOR-DOR inv ag	HTR5A inv ag	Hep lipid conf	AML12 tox img	AML12 tox conf
Cn1/c(=N/NC(=O)c2ccccc2F)sc2ccccc21	-1	8	-2	9	-9	nt	nt	nt
Cc1cccc(N(C(=O)Cc2cccs2)C(C(=O)NC2CCCC2)c2ccncc2)c1 (stereo not given)	2	2	-1	6	-8	nt	nt	nt
CCC(C)c1ccccc1NC(=O)c1cccc(-n2cnnn2)c1 (stereo not given)	-2	nt	-1	3	10	nt	nt	nt
O=C1C(NS(=O)(=O)c2cccs2)=C(N2CCN(c3cccc(C(F)(F)F)c3)CC2)C(=O)c2ccccc21	2	52*	3	-15	-11	113*	-0.37	12
O=C(C(=O)N(Cc1ccccc1)Cc1ccccc1)c1c(-c2ccccc2)[nH]c2ccccc12	3	nt	6	-26	-11	nt	nt	nt
CCc1ccccc1NC(=O)COc1ccc(C(=S)N2CCCC2)cc1	0	55*	-2	11	0	38	0.095	nt
Cc1ccc(C2=NOC(C)(c3nnc(Cc4ccccc4)o3)C2)cc1 (stereo not given)	4	nt	-1	4	22	nt	nt	nt
CCN(c1ccc(C)cc1C)S(=O)(=O)c1nnc(NC(=O)C(C)C)s1	1	4	8	-45	-4	nt	nt	nt
CCOc1ccc(CCNC(=O)CSc2cc(=O)n(C)c3ccccc23)cc1OCC	1	98*	1	-7	17	106*	-0.049	14
C=CCN1C(=O)c2ccccc2Sc2ccc(C(=O)NCC(OC)OC)cc21	-2	55*	-2	10	8	34	-0.91	nt
COc1cc(OC)c2c(-c3ccccc3)cc(=O)oc2c1C(CCN1CCCC(C)C1)c1ccc(N(C)C)cc1 (stereo not given)	-6	4	-2	8	-9	nt	nt	nt
O=c1[nH]c2ccc(S(=O)(=O)NCc3ccccc3)cc2[nH]1	5	-11	-3	14	-14	nt	nt	nt
CC(Sc1nnc(-c2ccccc2)c(-c2ccccc2)n1)C(=O)N1CCc2ccccc21 (stereo not given)	0	57*	3	-14	3	82*	-0.34	8
CCOc1ccc(CCNC(=O)COc2cc(=O)n(C)c3ccccc23)cc1OCC	2	100*	-2	14	11	101*	-0.38	8
